CXCR6 inh: CXCR6 receptor inhibitors, primary screen, cell-based, beta-arrestin, luminescence, CHO-K1 PathHunter, 1536-well; C-X-C chemokine receptor type 6 (Homo sapiens), O00574; inhibition, % at 20 µM; hit rate 0.36% among 360,000; in the data active = inhibition above about 34%, passing the limit was not always enough;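 note: antagonist mode with CXCL16 agonist at 10 nM final; 0% = 10 nM CXCL16 with DMSO and 100% = unstimulated wells without agonist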
APJ agonist: agonists of human apelin receptor APJ, primary screen, CHO-K1 cells, PathHunter beta-arrestin, luminescence. P35414. 0% DMSO wells, 100% apelin. activation, % at 20 µM. hit rate 0.11% among 330,000;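 active = activation more than six SD over the plate average, tested at 20 µM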;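 note: 0% = DMSO alone and 100% = apelin-13 at 10 nM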
Target sequence (P35414 whole entry, looked up): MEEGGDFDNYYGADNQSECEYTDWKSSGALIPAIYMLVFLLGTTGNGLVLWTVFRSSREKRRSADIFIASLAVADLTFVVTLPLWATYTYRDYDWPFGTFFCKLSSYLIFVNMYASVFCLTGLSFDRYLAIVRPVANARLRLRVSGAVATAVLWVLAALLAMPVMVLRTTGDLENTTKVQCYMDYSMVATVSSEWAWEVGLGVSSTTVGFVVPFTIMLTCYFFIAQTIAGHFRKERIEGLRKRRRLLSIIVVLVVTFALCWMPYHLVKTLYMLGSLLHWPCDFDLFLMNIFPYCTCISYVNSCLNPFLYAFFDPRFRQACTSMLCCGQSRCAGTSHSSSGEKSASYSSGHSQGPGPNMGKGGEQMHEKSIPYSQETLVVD
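system = engineered CHO-K1 APJ arrestin reporter cells | input = 1000 cells per well | timing = overnight seeding, 90 min compound at 25 °C, 1 h detection | measured by = enzyme-fragment complementation luminescence | read-out = beta-arrestin recruitment to APJ as agonist activity, luminescent signal | control set = negative DMSO alone, positive Apelin-13 at 10 nM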
APJ antagonist: antagonists of human apelin receptor APJ, primary screen, CHO-K1 cells, beta-arrestin complementation, luminescence; inhibition, % at 20 µM; P35414; hit rate 0.32% among 330,000;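 active = inhibition above about 40% at 20 µM, limit read from the data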;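 note: cells challenged with 10 nM apelin-13 agonist together with compound; plate controls were apelin-13 plus DMSO wells for no effect and DMSO wells lacking apelin-13 for full effect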
CCR6 antagonist: CCR6 receptor antagonists, primary screen, cell-based, CHO-K1, luminescence, beta-arrestin, uHTS. C-C chemokine receptor type 6 (Homo sapiens), P51684. CHO-K1 CCR6 PathHunter beta-arrestin, CCL20-stimulated. inhibition, % at 20 µM. hit rate 0.49% among 340,000. AID 493098, 2011;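 active = compounds whose inhibition of the agonist-driven luminescence signal at 20 µM reaches about 50%, limit read from the data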;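 note: cells stimulated with CCL20 at 14 nM final; plate controls were DMSO with CCL20 for no effect and DMSO without agonist for full effect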
Beta2AR agonist: beta2AR agonists driving receptor internalization, primary screen, cell-based, FAP fluorogen, flow cytometry | Am2.2-beta2AR cells | hit rate 0.43% among 340,000 | response, % (no concentration beside the values) | AID 504454, 2011;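 active = response above a set limit, near 3 SD of response in nonfluorescent compounds, cut at about 42% in these data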
EBI2 block: EBI2 receptor antagonists, beta-arrestin recruitment, primary screen, cell-based, luminescence, 7a,25-OHC stimulation, uHTS; 7a,25-OHC stimulated; inhibition, % at 5 µM; hit rate 0.81% among 360,000; in the data active = inhibition above about 38%;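 note: enzyme fragment complementation signal reports receptor beta-arrestin coupling in cells; 0% = agonist plus DMSO wells and 100% = wells without agonist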
An asterisk follows results filed as active; / = no result shown; ! = not confirmed by another sample. A selection: hits, their analogues and other compounds. The true share with any hit is near 1.8%.

SMILES	CXCR6 inh	APJ agonist	APJ antagonist	CCR6 antagonist	Beta2AR agonist	EBI2 block
COc1ccc(OC(=O)N2C/C(=C/c3ccccc3)C(=O)/C(=C\c3ccccc3)C2)cc1	13	/	/	29	24	56*
COC(=O)C1=C(C(=O)OC)SC(=C2C(=S)C(C)(C)N(C(=O)CC(C)C)c3ccccc32)S1	31	-1	37	49	13	56*
NS(=O)(=O)c1ccc(CCNC(=O)C(=O)c2c[nH]c3ccccc23)cc1	-8	1	-6	-7	56*	-2
Cc1cc(C)cc(OC(=O)CS(=O)c2ccc(C(F)(F)F)cc2[N+](=O)[O-])c1 (centres undefined)	-1	3	-21	2	52*	13
Cc1nc(-c2cccnc2)sc1C(=O)N/N=C/c1ccccc1Cl	0	4	7	8	42*	9
COc1cc(/C=C(\CC(=O)O)c2nc3ccccc3s2)ccc1OCC(=O)Nc1ccccc1F	8	/	/	9	1	-11
CCc1nc2ccc(C(=O)Nc3ccc4c(c3)OCC(=O)N4)cn2c1N(C)C(=O)C1CCCCC1	2	/	/	/	/	-3
COC(=O)C1=C(O)/C(=C\c2ccc(CNC(=O)C(=O)Nc3ccc(C)cc3)o2)N=C1C	4	-6	8	22	56*	-9
CCOc1ccccc1C(=O)N/N=C/c1cccc2cccnc12	-5	5	-13	-13	-4	-13
CC1(C(=O)NCc2cccc3ccccc23)CCN1Cc1cccc2c1OCO2 (centres undefined)	8	/	/	/	/	23
O=C(O)C1CCCN(C(=O)/C=C/c2ccccc2)CC1 (centres undefined)	0	/	/	/	/	-14
O=C1Nc2ccccc2C1=Nc1ccc(-c2nnc3n2CCCCC3)cc1	4	-4	-14	62*!	3	14
CCCCCCCN(c1ccccc1)[C@@H]1C[C@H]2CCCC(=O)N3CC[C@@H](C1)[C@@H]23	19	/	/	42	91*	9
C/C(CCC(C)C)=N\Nc1cc(C)c2ccccc2n1	35	0	43*	56*	0	-1
CN(CCc1ccccc1)C(=O)c1ccc(NC(=O)Cc2ccc(NC(=O)C3CCCN(C(=O)c4ccccc4)C3)cc2)cc1 (centres undefined)	3	/	/	18	2	-9
O=C(N/N=C/c1cc(Cl)ccc1O)c1ccncc1	-9	10	-40	-2	-1	50*
COc1ccc(C(=O)/C=C/c2cc(OC)c(O)c(OC)c2)c(F)c1	21	-1	-4	51*	-28	11
CC1=CN2C(=N)/C(=C/c3ccc(Sc4ccc(C)cc4)o3)C(=O)N=C2S1	34	-1	26	63*	18	0
O=C(C(=O)N1CCN(c2ccccc2)CC1)c1ccccc1	/	/	/	/	/	-1
COc1ccc(S(=O)(=O)/N=C2\C=C(Nc3ccc(O)cc3)C(=O)c3ccccc32)cc1	38	-6	29	/	52*	23
Cc1ccc(C2CC(=O)C=C(NCC(C)C)C2)cc1 (centres undefined)	-6	-1	-5	7	-1	2
CC(=O)c1cccc(NC(=O)C(OC(=O)c2cccs2)c2ccccc2)c1 (centres undefined)	7	1	0	21	-5	8
C=CCOC(=O)C(C#N)c1nc2ccccc2nc1N1CCN(c2ccccc2OC)CC1 (centres undefined)	14	-2	13	52*	7	24
CCC(C)Sc1ccc(-c2nc3ccc(C)cn3c2NCc2ccccc2)cc1OC (centres undefined)	31	14	-68	46	29	69*
Cc1[nH][nH]c(=O)c1C(c1c(C)[nH][nH]c1=O)c1cn(Cc2ccc(F)cc2)c2ccccc12	62*	/	/	79*	10	20
SMILES	CXCR6 inh	APJ agonist	APJ antagonist	CCR6 antagonist	Beta2AR agonist	EBI2 block
COc1ccc(-c2ccc(C(=O)NCCc3ccccc3)c3occc23)c(C)c1	10	/	/	/	/	22
CN(N)c1ccc2c(C(F)(F)F)cc(C(F)(F)F)nc2n1	-2	-2	13	-1	-9	-3
O=C1C=CC(=O)N1c1ccc2c(c1)Cc1cc(F)ccc1-2	-6	/	/	2	4	6
Cc1ccc2cc3c(N)c(C(=O)N4CC(=O)Nc5ccccc54)sc3nc2c1	/	-20	98*	/	/	/
CCO/C(=C/c1sc2ccc(OC)cc2[n+]1CCCS(=O)(=O)[O-])CC	9	-4	-7	-6	-12	-5
COc1ccc(C)cc1S(=O)(=O)N(C)CC(=O)N1CCCCCC1	2	6	9	2	1	-11
O=P1(NC2CCCC2)OCC2(CO1)COP(=O)(NC1CCCC1)OC2 (centres undefined)	0	/	/	10	1	-6
COc1cc(N=C2C(=O)N3c4c(cccc42)C(C)=CC3(C)C)cc(OC)c1	14	-6	13	61*	17	-13
Oc1c(Cl)cc(Cl)c2cccnc12	49*	/	/	63*	10	11
OCCC1CN(Cc2ccon2)CCN1CCc1ccccc1 (centres undefined)	7	-4	-22	-6	11	0
CCC(=O)NC(c1ccc(C)cc1)c1cc(Cl)c2cccnc2c1O (centres undefined)	12	-4	26	56*	1	32
CCOc1ccc(C(=O)CCC(=O)N2CCN(S(=O)(=O)c3cccc(F)c3)CC2)cc1	16	-5	-9	8	3	2
Cc1c(N/N=C(\C#N)C(=O)c2ccccc2)c(=O)n(-c2ccccc2)n1C	35	/	/	63*	19	10
CN1CCN(c2ccc([N+](=O)[O-])c(-n3nc(-c4ccccc4)c4ccccc4c3=O)c2)CC1	18	-4	15	52*	-10	-3
Cc1nn(CCCC(=O)NCCCN2CCN(C)CC2)c(=O)c2c1sc1ccccc12	0	-3	15	4	-6	-13
